Activity calls are given as the source filed them. The calls are words filed in the database; no cut-off is given here.
Key:
Cannabinoid receptor 1 = Cannabinoid receptor 1 (Homo sapiens, UniProt P21554); assay: biochemical; format: cell-based, CHO
Rattus norvegicus [1] = assay: Reduction in food uptake in DIO Sprague-Dawley rat at 10 mg/kg, po; format: functional; design: scale not given: the % may be the effect or the level left
Procedure, shortened: (§1)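 Diet-induced obese rats were dosed orally. Overnight food intake was measured and reported as % change (mean ± error).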

[2] = Drug level in Sprague-Dawley rat plasma at 1 mg/kg, iv after 1 hr; format: ADME, organism-based; design: dose 1 mg/kg, route intravenous; conditions: read-out: Drug uptake
[3] = Bioavailability in Sprague-Dawley rat at 1 mg/kg, iv and 2 mg/kg, po; format: ADME, organism-based; conditions: in vivo
[4] = Drug level in Sprague-Dawley rat brain at 1 mg/kg, iv after 1 hr; format: ADME, organism-based; design: dose 1 mg/kg, route intravenous; conditions: read-out: Drug uptake
Rattus norvegicus [5] = assay: Reduction in food uptake in DIO Sprague-Dawley rat at 3 mg/kg, po; format: functional; design: scale not given: the % may be the effect or the level left
Procedure, shortened: as §1

Homo sapiens = species on record: Homo sapiens; assay: Protein binding in human liver microsome; format: ADME; conditions: microsomes
Procedure, shortened: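 The tritiated compound was incubated with liver microsomes. Irreversible (covalent) binding of radioactivity to microsomal protein was measured after 1 h of incubation and expressed as pmol equiv/mg protein.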

Cannabinoid receptor 2 = Cannabinoid receptor 2 (Homo sapiens, UniProt P34972); assay: Inhibition of [3H]CP-55940 binding to human recombinant CB2 receptor in CHO cells; format: cell-based
Sequence of Cannabinoid receptor 2 (P34972 whole entry): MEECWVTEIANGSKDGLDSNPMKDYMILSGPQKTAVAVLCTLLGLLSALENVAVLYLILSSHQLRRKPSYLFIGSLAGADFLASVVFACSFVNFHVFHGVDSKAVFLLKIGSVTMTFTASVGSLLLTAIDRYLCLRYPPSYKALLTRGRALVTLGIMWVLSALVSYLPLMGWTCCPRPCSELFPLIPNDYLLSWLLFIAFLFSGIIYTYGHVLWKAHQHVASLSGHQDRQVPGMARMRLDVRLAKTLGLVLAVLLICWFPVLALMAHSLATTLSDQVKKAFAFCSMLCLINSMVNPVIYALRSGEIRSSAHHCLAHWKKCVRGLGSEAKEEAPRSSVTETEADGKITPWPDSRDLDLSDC

[6] = Bioavailability in rhesus monkey at 0.2 mg/kg, iv and 0.4 mg/kg, po; format: ADME, organism-based, Macaca mulatta; conditions: in vivo
[7] = Bioavailability in dog at 0.2 mg/kg, iv and 0.4 mg/kg, po; format: ADME, organism-based, Canis lupus familiaris; conditions: in vivo
Rattus norvegicus [8] = assay: Reduction in Sprague-Dawley rat body weight at 1 mg/kg, po after 14 days relative to control; format: functional; design: scale not given: the % may be the effect or the level left
Procedure, shortened: (§2)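 Diet-induced obese (DIO) rats were dosed orally once daily (qd) for 14 days at 0.3, 1 or 3 mg/kg. Body weight change is expressed as percent reduction relative to vehicle-treated animals.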

Rattus norvegicus [9] = assay: Inhibition of CP-55940-induced decrease in body temperature in Sprague-Dawley rat at 3 mg/kg, iv; format: functional, organism-based; design: dose 3 mg/kg
[10] = Half life in dog at 0.2 mg/kg, iv and 0.4 mg/kg, po; format: ADME, organism-based, Canis lupus familiaris; conditions: in vivo
Rattus norvegicus [11] = assay: Reduction in Sprague-Dawley rat body weight at 3 mg/kg, po after 14 days relative to control; format: functional; design: scale not given: the % may be the effect or the level left
Procedure, shortened: as §2

Rattus norvegicus [12] = assay: Reduction in Sprague-Dawley rat body weight at 0.3 mg/kg, po after 14 days relative to control; format: functional; design: scale not given: the % may be the effect or the level left
Procedure, shortened: as §2

[13] = Half life in rhesus monkey at 0.2 mg/kg, iv and 0.4 mg/kg, po; format: ADME, organism-based, Macaca mulatta; conditions: in vivo

Sequence of Cannabinoid receptor 1 (P21554 whole entry): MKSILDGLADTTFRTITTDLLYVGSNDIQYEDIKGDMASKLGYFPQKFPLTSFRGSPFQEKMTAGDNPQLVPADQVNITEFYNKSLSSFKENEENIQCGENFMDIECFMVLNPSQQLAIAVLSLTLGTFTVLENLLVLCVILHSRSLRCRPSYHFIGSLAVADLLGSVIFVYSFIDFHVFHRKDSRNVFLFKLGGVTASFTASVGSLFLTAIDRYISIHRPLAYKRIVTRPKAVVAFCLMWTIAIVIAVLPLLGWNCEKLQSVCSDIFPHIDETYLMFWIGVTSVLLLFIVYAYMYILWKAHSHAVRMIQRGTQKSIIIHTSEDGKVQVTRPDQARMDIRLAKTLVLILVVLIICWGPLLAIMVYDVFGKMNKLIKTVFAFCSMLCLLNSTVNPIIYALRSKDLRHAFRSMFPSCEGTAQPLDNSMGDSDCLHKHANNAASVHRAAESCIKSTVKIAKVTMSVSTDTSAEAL

C[C@H](NC(=O)C(C)(C)Oc1ccc(Cl)cc1)[C@@H](Cc1ccc(C(F)(F)F)cc1)c1ccccc1
IC50 (Cannabinoid receptor 1): 3.4 nM

C[C@H](NC(=O)C(C)(C)Oc1cc(F)cc(F)c1)[C@@H](Cc1ccc(Cl)cc1)c1ccccc1
Activity (Rattus norvegicus [1]): 81% | concentration at 1 h [2]: 350 nM | bioavailability [3]: 19% | concentration at 1 h [4]: 270 nM | Activity (Rattus norvegicus [5]): 55% | Activity (Homo sapiens): 1700 pmol/mg

C[C@H](NC(=O)C(C)(C)Oc1ccccc1Cl)[C@@H](Cc1ccc(Cl)cc1)c1ccccc1
IC50 (Cannabinoid receptor 1): 18 nM

C[C@H](NC(=O)C(C)(C)Oc1ccc(Cl)cc1)[C@@H](Cc1ccc(F)cc1)c1ccccc1
IC50 (Cannabinoid receptor 1): 14 nM

C[C@@H](NC(=O)C(C)(C)Oc1ccc(Cl)cc1)[C@H](Cc1ccc(Cl)cc1)c1ccccc1
IC50 (Cannabinoid receptor 1): 170 nM | IC50 (Cannabinoid receptor 2): 1700 nM

C[C@H](NC(=O)C(C)(C)Oc1ccc(Cl)cc1)[C@@H](Cc1ccccc1)c1ccccc1
IC50 (Cannabinoid receptor 1): 33 nM

C[C@H](NC(=O)C(C)(C)Oc1ccc(Cl)cc1)[C@@H](Cc1ccc(Cl)cc1)c1cccc(F)c1
IC50 (Cannabinoid receptor 1): 2.8 nM | IC50 (Cannabinoid receptor 2): 530 nM

C[C@H](NC(=O)C(C)(C)Oc1ccc(Cl)cc1)[C@@H](Cc1ccc(Cl)cc1)c1ccc(F)cc1
IC50 (Cannabinoid receptor 1): 90 nM

C[C@H](NC(=O)C(C)(C)Oc1cccnc1)[C@@H](Cc1ccc(Cl)cc1)c1ccccc1
IC50 (Cannabinoid receptor 1): 19 nM

C[C@H](NC(=O)C(C)(C)Oc1ccc(Cl)cn1)[C@@H](Cc1ccc(Cl)cc1)c1ccccc1
Activity (Homo sapiens): 300 pmol/mg

C[C@H](NC(=O)C(C)(C)Oc1ccncc1)[C@H](Cc1ccc(Cl)cc1)c1ccccc1
IC50 (Cannabinoid receptor 1): 17 nM | IC50 (Cannabinoid receptor 2): 1200 nM

C[C@H](NC(=O)C(C)(C)Oc1ccccc1)[C@@H](Cc1ccc(Cl)cc1)c1ccccc1
Activity (Homo sapiens): 3900 pmol/mg

C[C@H](NC(=O)C(C)(C)Oc1ccc(Cl)cc1)[C@@H](Cc1ccccc1Cl)c1ccccc1
IC50 (Cannabinoid receptor 1): 140 nM

C[C@H](NC(=O)C(C)(C)Oc1ccccn1)[C@@H](Cc1ccc(Cl)cc1)c1ccccc1
Activity (Homo sapiens): 910 pmol/mg

C[C@@H](NC(=O)C(C)(C)Oc1ccc(Cl)cc1)[C@H](Cc1ccc(Cl)cc1)c1ccc(Cl)cc1
IC50 (Cannabinoid receptor 1): 13 nM | IC50 (Cannabinoid receptor 2): 600 nM

C[C@H](NC(=O)C(C)(C)Oc1ccc(C(F)(F)F)cn1)[C@@H](Cc1ccc(Cl)cc1)c1ccccc1
Activity (Homo sapiens): 88 pmol/mg

C[C@H](NC(=O)C(C)(C)Oc1ccc(Cl)cc1)[C@@H](Cc1ccc(Cl)cc1)c1ccccc1F
IC50 (Cannabinoid receptor 1): 12 nM | IC50 (Cannabinoid receptor 2): 410 nM

C[C@H](NC(=O)C(C)(C)Oc1ccc(C(F)(F)F)cn1)[C@@H](Cc1ccc(Cl)cc1)c1cccc(C#N)c1 [TARANABANT]
bioavailability [6]: 31% | bioavailability [7]: 31% | concentration at 1 h [2]: 180 nM | Activity (Rattus norvegicus [8]): 5% | bioavailability [3]: 74% | Activity (Rattus norvegicus [9]): Active | half-life [10]: 14 h | Activity (Rattus norvegicus [11]): 7% | concentration at 1 h [4]: 110 nM | Activity (Homo sapiens): 27 pmol/mg | Activity (Rattus norvegicus [12]): 4% | half-life [13]: 3.6 h
